Activity calls are given as the source filed them. The calls are words filed in the database; no cut-off is given here.
What was measured:
H9c2 [1] = assay: Antioxidant activity in rat H9c2 cells assessed as protection against H2O2-induced hypoxic injury by measuring cell viability at 1 uM preincubated for 4 hrs followed by H2O2 stimulation for 1 hr by MTT assay relative to control; type: functional
Procedure, shortened: (§1)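 H9c2 cells at 1 × 10^5 cells/mL, 100 μL per well in triplicate, left 18 h. Compound diluted in DMSO; DMSO alone as negative control. 4 h pretreatment, then 400 nM H2O2 for 1 h. Medium removed and MTT added for 2-4 h, formazan dissolved in DMSO, absorbance at 570 nm. Medium-only wells gave the blank.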

H9c2 [2] = assay: Antioxidant activity in rat H9c2 cells assessed as protection against H2O2-induced hypoxic injury by measuring cell viability at 10 uM preincubated for 4 hrs followed by H2O2 stimulation for 1 hr by MTT assay relative to control; type: functional; procedure, shortened: as §1
H9c2 [3] = assay: Antioxidant activity in rat H9c2 cells assessed as protection against H2O2-induced hypoxic injury by measuring cell viability preincubated for 4 hrs followed by H2O2 stimulation for 1 hr by MTT assay relative to control; type: functional; conditions: time 5 hrs, read-out: ED50 (the source's name)
Procedure, shortened: (§2)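 ED50 taken from log dose against % viability. Viability also reported at the EC50 concentration. Means ± SEM from three independent experiments.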

H9c2 [4] = assay: Antioxidant activity in rat H9c2 cells assessed as protection against H2O2-induced hypoxic injury by measuring cell viability at ED50 concentration preincubated for 4 hrs followed by H2O2 stimulation for 1 hr by MTT assay relative to control; type: functional; conditions: time 5 hrs; procedure, shortened: as §2
H9c2 [5] = assay: Cytoprotective activity against H2O2-induced injury in rat H9c2 cells assessed as reduction in LDH release at 10 uM preincubated for 4 hrs followed by H2O2 stimulation for 1 hr by LDH assay; type: functional, cell-based; conditions: time 5.0 hrs
Procedure, shortened: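 Cells at 5 × 10^4 per well in triplicate, 18 h, then 4 h compound and 1 h H2O2. Model wells had H2O2 without compound; controls had DMSO. 50 μL medium mixed with 2X LDH assay buffer, kept in the dark at 22-25 °C for 10-30 min, read at 490-520 nm. Activity blank-subtracted, normalised to BCA protein of the lysed cells, and expressed relative to model wells.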

H9c2 [6] = assay: Anti-oxidative effect in rat H9c2 cells assessed as reduction in H2O2-induced MnSOD activity at 10 uM preincubated for 4 hrs followed by H2O2 stimulation for 1 hr by WST-8 assay; type: functional, cell-based; conditions: time 5.0 hrs
Procedure, shortened: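 H9c2 cells (ATCC) grown in high-glucose DMEM with 10% FBS at 37 °C, 5% CO2, used at 80-90% confluence and serum-starved 12 h. Compound given 4 h, then medium replaced by DMEM with 500 nM H2O2 for 1 h. Lysate spun 15,000g for 15 min. Cu/Zn SOD blocked with 1 mmol/L KCN, MnSOD read by WST-8 kit, expressed as U/mg protein.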

H9c2 [7] = assay: Antiapoptotic activity in rat H9c2 cells assessed as restoration of H2O2-induced bcl-2 downregulation at 10 uM preincubated for 4 hrs followed by H2O2 stimulation for 1 hr by Western blotting analysis; type: functional, cell-based; conditions: time 5.0 hrs
Procedure, shortened: (§3)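 Serum-starved (12 h) H9c2 cells were pretreated 4 h, then exposed to 500 nM H2O2 in DMEM for 1 h. Lysis on ice with protease/phosphatase inhibitors, then 13,000 g at 4 °C for 15 min. 20 μg protein run on 8-12% SDS-PAGE and blotted to PVDF. Probed overnight at 4 °C for caspase-3, pro-caspase-3, Bcl-2 and GAPDH, with chemiluminescent detection.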

H9c2 [8] = assay: Antiapoptotic activity in rat H9c2 cells assessed as reduction in H2O2-induced caspase-3 activation at 10 uM preincubated for 4 hrs followed by H2O2 stimulation for 1 hr by Western blotting analysis; type: functional, cell-based; conditions: time 5.0 hrs; procedure, shortened: as §3
H9c2 [9] = assay: Antiapoptotic activity in rat H9c2 cells assessed as reduction in H2O2-induced mitochondrial membrane potential loss at 10 uM preincubated for 4 hrs followed by H2O2 stimulation for 1 hr by JC1 staining based fluorescence microscopic analysis; type: functional, cell-based; conditions: time 5.0 hrs
Procedure, shortened: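 Pretreatment 4 h before 400 nM H2O2. Cells washed in cold PBS pH 7.4 and loaded with 0.5 μg/mL JC-1 for 40 min at 37 °C, washed, then viewed at once by fluorescence microscopy. Monomer read at ex 490/em 535 nm, aggregate at ex 525/em 600 nm. Ratio taken from three independent fields per group, mean ± SD.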

Mus musculus [10] = assay: (§4) Cardioprotective activity in C57BL/6J mouse model of LAD coronary artery ligation-induced acute myocardial infarction assessed as reduction in myocardial infarct size at 10 mg/kg, ip pretreated for 7 consecutive days followed by LAD coronary artery ligation after compound treatment for another 3 days by TTC staining based assay; type: functional, organism-based; conditions: time 10.0 day
Procedure, shortened: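 Male/female not stated; 8-week C57BL/6J mice given daily ip doses in saline vehicle for 7 d, then permanent LAD ligation, with dosing continued 3 more days to sacrifice. Under isoflurane, hearts perfused with saline plus 40 mM KCl, cut into 4-5 transverse slices, stained with 1% TTC pH 7.4 at 37 °C for 20 min, formalin-fixed; infarct area by planimetry as % of LV area; N = 6-7 per group.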

Mus musculus [11] = assay: as §4, with “apoptosis of cardiomyocytes” for “myocardial infarct size”, “TUNEL” for “TTC”; type: functional, organism-based; conditions: time 10.0 day
Procedure, shortened: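 C57BL/6J mice, 8 weeks old, given compound i.p. in saline vehicle daily for 7 days, then permanent LAD ligation with body temperature held at 37 °C. Dosing continued 3 more days until sacrifice. Sections treated with proteinase K, then TdT reaction 30 min at 37 °C and DAPI counterstain. TUNEL-positive nuclei in border area counted as % of DAPI nuclei, N = 4 per group.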

[12] = Half life in po dosed Sprague-Dawley rat measured upto 24 hrs by LC-MS/MS analysis; type: ADME, organism-based; conditions: in vivo
[13] = Oral bioavailability in Sprague-Dawley rat measured upto 24 hrs by LC-MS/MS analysis; type: ADME, organism-based; conditions: in vivo

SMILES: COc1cc(C(=O)OCCCCNC(=N)N)cc(OC)c1O [LEONURINE]
- Activity (H9c2 [1]): 52.4%
- Activity (H9c2 [2]): 62.7%
- EC50 (H9c2 [3]): 192 nM
- Activity (H9c2 [4]): 55.1%
- Activity (H9c2 [5]): inactive
- Activity (H9c2 [6]): Active
- Activity (H9c2 [7]): Active
- Activity (H9c2 [8]): Active
- Activity (H9c2 [9]): Active
- Activity (Mus musculus [10]): Active
- Activity (Mus musculus [11]): Active
- half-life [12]: > 2 h
- bioavailability [13]: 1.78%

— ChEMBL document CHEMBL4765343, “Design and synthesis of novel SCM-198 analogs as cardioprotective agents: Structure-activity relationship studies and biological evaluations” (Eur J Med Chem, 2020)
